The list is not random: actives were taken first. Their share in the collection is about 1.5%.
TPT1 inh: Candida albicans TPT1 enzyme inhibitors, primary screen, biochemical, fluorescence polarization | 300,000 compounds, 0.81% hits | tRNA 2'-phosphotransferase TPT1 (Candida albicans SC5314) | recombinant caTPT1, FP RNA substrate dephosphorylation | inhibition, % at 5 µM;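 active = inhibition above the mean of all tested compounds plus 3 SD, set per screening campaign, cut at about 24% in these data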;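 also: plate controls were DMSO alone for no effect and ferristatin control at 100 nM for full effect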
Rpn11 block: Rpn11 (PSMD14) deubiquitinase inhibitors, primary screen, biochemical, fluorescence polarization, uHTS; inhibition, % at 20 µM; 26S proteasome non-ATPase regulatory subunit 14 (Homo sapiens), O00487; 360,000 compounds, 0.59% hits; AID 588493, 2011; human 26S proteasome, Ub4-pepOG fluorescence polarization; 20S core pre-blocked with epoxomicin;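 active = inhibition at 20 µM, scaled to each plate's controls, above about 33%, limit read from the data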
CSN inh: inhibitors of CSN-mediated cullin deneddylation, primary screen, biochemical, fluorescence polarization, uHTS. COP9 signalosome complex subunit 5 (Homo sapiens), Q92905. Purified CSN, SCF-Nedd8-OG deneddylation. inhibition, % at 12.5 µM. 360,000 compounds, 0.38% hits. AID 651999, 2013;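 active = pattern-corrected inhibition above about 35%, with an unprinted fluorescence ratio check between 0.5 and 1.5, limit read from the data, passing the limit was not always enough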;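 also: 0% = enzyme with substrate and 100% = substrate without enzyme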
Target sequence (Q92905 whole entry, looked up, one chain of several): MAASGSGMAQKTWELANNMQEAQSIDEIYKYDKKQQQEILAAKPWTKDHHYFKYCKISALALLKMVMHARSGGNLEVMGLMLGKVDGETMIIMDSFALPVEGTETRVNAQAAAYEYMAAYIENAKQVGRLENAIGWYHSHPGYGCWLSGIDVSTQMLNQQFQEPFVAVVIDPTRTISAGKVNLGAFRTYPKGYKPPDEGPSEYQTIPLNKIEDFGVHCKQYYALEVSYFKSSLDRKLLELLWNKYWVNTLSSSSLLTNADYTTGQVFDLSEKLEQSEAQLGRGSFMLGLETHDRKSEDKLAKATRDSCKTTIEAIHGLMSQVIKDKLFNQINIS
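Assay system: HEK293T-derived human Csn5 enzyme; quantity: 0.24 nM enzyme; medium: Tris/NaCl/DTT buffer, pH 7.5; also added: substrate SCFSkp2-Nedd8OG, 10 nM; doses: 12.5 µM compound; schedule: 90 min reaction at room temperature; signal: FP; read-out: % inhibition of substrate cleavage by Csn5; benchmarks: substrate-only high control, full reaction low control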
HNF4A DNA FP: change in binding of human HNF4A to DNA, primary screen, biochemical, fluorescence polarization, FITC-DNA; 1 h; activity change, % at 10 µM; 360,000 compounds, 0.3% hits; AID 1224865, 2016; in the data active = activity change above about 30%, passing the limit was not always enough
TPT1 inh confirm: Candida albicans TPT1 inhibitors, confirmation, biochemical, fluorescence polarization, triplicate; inhibition, % at 5 µM; 2,400 compounds, 74% hits; recombinant caTPT1, RNase T1 coupled; shares compounds with TPT1 inh; AID 2149, 2009;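 active = inhibition above the primary screen limit, the mean inhibition of all tested compounds plus 3 SD, cut at about 25% in these data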
RNase T1 inh: RNase T1 inhibitors, counter-screen for TPT1 inhibitor project, biochemical, fluorescence polarization | shares compounds with TPT1 inh | RNase T1 cleavage, 1536-well | inhibition, % at 5 µM | 2,400 compounds, 83% hits | AID 2153, 2009;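 active = inhibition above the solvent-only control well mean plus 3 SD, limit set per screening run, cut at about 23% in these data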;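 also: plate controls were DMSO wells with enzyme for no effect and wells without RNase T1 for full effect; inhibitors block cleavage so intact labeled substrate keeps polarization high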
Target sequence (P00651 whole entry, looked up): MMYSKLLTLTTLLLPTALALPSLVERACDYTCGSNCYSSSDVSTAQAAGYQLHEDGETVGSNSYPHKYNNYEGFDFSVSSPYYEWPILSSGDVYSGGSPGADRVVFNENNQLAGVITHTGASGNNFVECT
Active calls of the source: *; · = not tested or not shown; + = active, no number.

SMILES | TPT1 inh | Rpn11 block | CSN inh | HNF4A DNA FP | TPT1 inh confirm | RNase T1 inh
CN(C)S(=O)(=O)c1cccc(C(=O)Nc2ccc(Cl)cn2)c1 | 27* | -2 | 0 | 5 | 8 | 8
COc1ccc(/C=C2/SC(=S)N(CCC(=O)N3CCN(C)CC3)C2=O)cc1 | 2 | -5 | 0 | -2 | · | ·
CCN1C(=O)/C(=C/C=C2/SCCN2C)SC1=S | + | · | 103 | 197 | 168* | 157*
CN1CCc2c(sc3nc(NN)n(-c4ccc(Cl)cc4)c(=O)c23)C1 | 38* | 46* | 14 | 19 | 18 | 24*
Cc1cc(O)c(C2=Nc3ccccc3SC(c3ccc(Cl)cc3)C2)c(=O)o1 (centres undefined) | 6 | 7 | -4 | 1 | · | ·
CN(C)CCNC(=O)c1c(O)c2c([nH]c1=O)CCCC2 | 37* | -7 | 4 | 0 | 19 | 25*
C=CCn1cc(C(=O)OCC)c(=O)c2cc(F)c(F)cc21 | -3 | 0 | -4 | 1 | · | ·
COC(=O)c1ccnc(/C=N/O)c1 | 50* | 0 | 4 | 0 | 7 | 7
COc1cccc(C(=O)COc2cccc(NC(=O)c3cccc([N+](=O)[O-])c3)c2)c1 | 1 | 6 | -4 | -2 | · | ·
Cn1c(N)c(C(=O)CSc2nn(-c3ccc(F)cc3)c(=S)s2)c(=O)n(C)c1=O | · | 15 | 5 | 7 | · | ·
COc1ccc(/C=C2/SC(=S)N(CC(=O)O)C2=O)cc1OCc1ccc(Cl)cc1 | 2 | 8 | 6 | -2 | · | ·
CN1CCc2c(sc(NC(=O)c3ccc(S(=O)(=O)N4CCOCC4)cc3)c2C(N)=O)C1 | 90* | 75* | 17 | 48* | 101* | 111*
COCCCn1c(N)c(-c2nc3ccccc3n2C)c2nc3ccccc3nc21 | 46* | 37 | 12 | 18 | 46* | 59*
NS(=O)(=O)c1ccc(-c2ccc(/C=C3\NC(=S)NC3=O)o2)cc1 | 45* | 5 | -1 | 36* | 70* | 80*
COc1ccc(/C=C2\SC(=S)N(CCC(=O)Nc3ccccc3C(=O)O)C2=O)cc1 | 2 | -1 | -1 | -4 | · | ·
Nc1c(C(=O)c2ccc(Cl)cc2)sc2nsc(SCCN3CCOCC3)c12 | 41* | · | 38* | 55 | 57* | 69*
CCOC(=O)c1c(NC(=S)Nc2ccccc2)sc2c1CCN(CC)C2 | 99* | · | 31 | 44* | 86* | 95*
COc1ccc(CC(N)c2csc(Nc3nc(C)cnc3C)n2)cc1 (centres undefined) | · | 17 | 2 | 5 | · | ·
CC(C)(C)[C@H]1C=C(C(=O)Nc2ccccc2)O[C@@H](OCCCCO)C1 | -2 | 6 | 3 | 0 | · | ·
C=CCNC(=O)CSc1nc2cc(C(=O)OCC)ccc2n1CC | -1 | -1 | -1 | -1 | · | ·
CC1(C)CC(c2nc(-c3ccc(Cl)cc3)cs2)CCS1 (centres undefined) | 0 | -2 | 2 | 1 | · | ·
CN(CC(=O)NCCc1ccc(Cl)cc1)S(=O)(=O)c1cccs1 | -1 | 3 | 6 | 0 | · | ·
CCC(CC)CN1C(N(C)C)=NC[C@@H]1CC(C)C | -2 | -8 | -2 | -2 | · | ·
Cc1cccc(NC(=O)c2ccc(NCCc3ccccc3)c([N+](=O)[O-])c2)c1 | 46* | · | 89* | 85 | 111* | 133*
CC(C)(C)c1ccc(Nc2n[nH]c3ccccc23)cc1 | · | -1 | 3 | 6 | · | ·
SMILES | TPT1 inh | Rpn11 block | CSN inh | HNF4A DNA FP | TPT1 inh confirm | RNase T1 inh
CN1CCS/C1=C\C=C1/SC(=S)N(CC(=O)O)C1=O | · | · | -71 | 154 | · | ·
Cc1nc(S/C(=C/c2ccc(-c3cccc(Cl)c3)o2)C(=O)O)n[nH]1 | 25* | 33 | -6 | 26 | 35* | 48*
CC(C)(C)OC(=O)C[C@@H]1C/C=C\C[C@H](CC(=O)N(CCO)Cc2ccccc2)C(=O)NCCOC1=O | · | 3 | 0 | -1 | · | ·
Cc1ccnc(NC(=O)C2CC(=O)N(c3ccc4c(c3)OCCO4)C2)c1 (centres undefined) | -1 | 0 | 0 | 0 | · | ·
CCOc1ccccc1C(=O)Nc1ccc(S(=O)(=O)N2CCN(C)CC2)cc1 | · | -4 | 3 | 0 | · | ·
O=[N+]([O-])c1ccc(-c2ccc(/C=N/Nc3nc(NCc4ccccc4)nc(N4CCOCC4)n3)o2)cc1 | 87* | · | 25 | 36 | 89* | 93*
CC/C(=N/N=C(/CC)c1ccc(O)cc1)c1ccc(O)cc1 | -3 | -2 | 0 | 2 | · | ·
CCOC(=O)c1c(-c2ccc(OC)cc2)csc1/N=C/C1=C(O)CCCC1=O | 139* | 31 | 11 | 4 | 33* | 50*
Cc1cc(C)cc(N=Cc2[nH]c3ccc(Br)c(Cl)c3c2O)c1 | 121* | 18 | -11 | 27 | 111* | 111*
COC(=O)c1ccc(OCCN2C3=NCCN3c3ccccc32)cc1 | 37* | -1 | -4 | 0 | 1 | 4
CCOC(=O)c1ccc(N2CC(O)=C(c3nc4ccccc4c(=O)[nH]3)C2=N)cc1 | 47* | 32 | 7 | 15 | 41* | 52*
O=C(N/N=C/c1sc2ccccc2c1O)c1cccc2ccccc12 | 136* | · | 83 | 75* | 143* | 134*
Cc1cccc(N=C2NC(=O)/C(=C/c3cccn3C)S2)c1C | 25* | · | 16 | 24 | 37* | 49*
CN1CCc2c(sc3c2C(=O)NC(c2ccc(-c4ccc(Cl)cc4)o2)N3)C1 (centres undefined) | 91* | · | 12 | 31 | 86* | 96*
N#C/C(=C/c1ccncc1)c1nc2ccccc2s1 | 30* | · | 13 | 6 | 14 | 21
Cc1cc(C=C2C(=O)c3ccccc3C2=O)c(C)n1-c1cccc(C(=O)O)c1 | 31* | 13 | 5 | 2 | 41* | 51*
O=C(Nc1ccccc1F)C(=Cc1sc(N2CCOCC2)nc1-c1ccccc1)C(=O)Nc1ccccc1F | 48* | -64 | -15 | -55 | -24 | -3
Cc1cc(=O)oc2cc3oc(=O)cc(C)c3cc12 | 1 | 0 | 1 | 3 | · | ·
COc1cc2nc(/C=C/c3ccc(N(C)C)cc3)sc2cc1SC | 155* | · | 121 | 132 | 153* | 138*
CC1CCc2c(sc3ncnc(SCC(=O)N(C)C4CCS(=O)(=O)C4)c23)C1 (centres undefined) | · | 5 | 2 | 1 | · | ·

Assay outcomes as filed in PubChem BioAssay.
